Source: article PMC6392825 (ChemistryOpen, 2019)
Converted amounts (≈) assume the structure as drawn.

Key:
[1] = Water solubility, shake flask method, 0.1 M phosphate buffer pH 6.8; type: physicochemical; conditions: 37 °C, pH 6.8, aqueous buffer, thermodynamic from solid
[2] = tested on: HepG2; test: Cytotoxicity, mitochondrial activity; type: cell-based; conditions: Homo sapiens, HepG2, 72 h, read-out: IC50 MTT
Summary of the method: (§1)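 Seeded at 20000 cells/well in DMEM and grown 24 h at 37 °C, 10% CO2. Medium was then replaced with serum-free medium holding test compound (25 mM DMSO stock) at various concentrations for 72 h, in triplicate; doxorubicin was the positive control. MTT (5 mg/mL stock in PBS) added for 2 h, formazan dissolved in DMSO, A570. IC50 derived from % surviving cells, reported as mean ± SD combined with SRB data.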

[3] = tested on: Caco‐2; test: Intracellular ROS assay; type: cell-based; conditions: for activity at 1 µM / activity at 10 µM: Homo sapiens, Caco-2, read-out: Intracellular ROS, percentage compared to the untreated control cells (ROS/SRB); for change of intracellular ROS in words: Caco‐2, vs untreated control, 10 and 1 μM
Summary of the method: (§2)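 Cells seeded at 20000/well and grown 24 h at 37 °C, 10% CO2, then treated with test compound at 10 and 1 μM in serum-free medium. NAC and doxorubicin served as controls. After a PBS wash, cells were loaded with 20 μM DCFH-DA for 30 min, washed, and held 1 h in phenol red-free DMEM. Fluorescence read at ex 485/em 535 nm and normalized to SRB in the same well. Reported as % of untreated control, n ≥ 3, two-tailed t-test with unequal variances.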

[4] = tested on: Caco‐2; test: Cytotoxicity, mitochondrial activity; type: cell-based; conditions: Homo sapiens, Caco-2, 72 h, read-out: IC50 MTT
Summary of the method: as §1

[5] = tested on: EA.hy926; test: Cytotoxicity, mitochondrial activity; type: cell-based; conditions: Homo sapiens, EA.hy 926, 72 h, read-out: IC50 MTT
Summary of the method: as §1

[6] = tested on: Caco‐2; test: Cell growth inhibition, protein content; type: cell-based; conditions: Homo sapiens, Caco-2, 72 h, read-out: IC50 SRB
Summary of the method: (§3)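 Cell lines from ATCC, grown in DMEM+glutamax with 1% NEAA, 1% P/S and 10% FBS at 37 °C, 10% CO2. Seeded at 20000 cells/well for 24 h, then exposed to test compound (25 mM DMSO stock) for three days. Fixed with cold TCA for 1 h at 4 °C, stained 30 min with 0.4% SRB in 1% acetic acid, dissolved in 10 mM Tris, A490. Triplicate; IC50 given as mean ± SD combined with MTT data (n ≥ 3).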

[7] = tested on: HepG2; test: Intracellular ROS assay; type: cell-based; conditions: for change of intracellular ROS in words: HepG2, vs untreated control, 10 and 1 μM; for activity at 1 µM / activity at 10 µM: Homo sapiens, HepG2, read-out: Intracellular ROS, percentage compared to the untreated control cells (ROS/SRB)
Summary of the method: as §2

[8] = tested on: EA.hy926; test: Intracellular ROS assay; type: cell-based; conditions: for change of intracellular ROS in words: EA.hy926, vs untreated control, 10 and 1 μM; for activity at 1 µM / activity at 10 µM: Homo sapiens, EA.hy 926, read-out: Intracellular ROS, percentage compared to the untreated control cells (ROS/SRB)
Summary of the method: as §2

[9] = tested on: CHO‐K1; test: Intracellular ROS assay; type: cell-based, Chinese hamster; conditions: CHO‐K1, vs untreated control, 10 and 1 μM
Summary of the method: as §2

[10] = tested on: HT‐29; test: Cytotoxicity, mitochondrial activity; type: cell-based; conditions: Homo sapiens, HT-29, 72 h, read-out: IC50 MTT
Summary of the method: as §1

[11] = tested on: HT‐29; test: Intracellular ROS assay; type: cell-based; conditions: for activity at 1 µM / activity at 10 µM: Homo sapiens, HT-29, read-out: Intracellular ROS, percentage compared to the untreated control cells (ROS/SRB); for change of intracellular ROS in words: HT‐29, vs untreated control, 10 and 1 μM
Summary of the method: as §2

[12] = tested on: EA.hy926; test: Cell growth inhibition, protein content; type: cell-based; conditions: Homo sapiens, EA.hy 926, 72 h, read-out: IC50 SRB
Summary of the method: as §3

[13] = Chemical antioxidant capacity, FRAP assay
[14] = tested on: HepG2; test: Cell growth inhibition, protein content; type: cell-based; conditions: Homo sapiens, HepG2, 72 h, read-out: IC50 SRB
Summary of the method: as §3

[15] = tested on: HT‐29; test: Cell growth inhibition, protein content; type: cell-based; conditions: Homo sapiens, HT-29, 72 h, read-out: IC50 SRB
Summary of the method: as §3

solubility at 90 min [1] | solubility at 24 h [1] | IC50 [6] | IC50 [14] | SMILES | IC50 [2] | activity at 1 µM [3] | activity at 10 µM [3] | IC50 [4] | IC50 [5] | change of intracellular ROS in words [7] | activity at 1 µM [7] | activity at 10 µM [7] | activity at 1 µM [8] | activity at 10 µM [8] | IC50 [10] | activity at 1 µM [11] | activity at 10 µM [11] | IC50 [12] | FRAP (Trolox equivalent per μM) [13] | IC50 [15] | further results
16.8 ± 1.6 µM (≈ 5.37 µg/mL) | 12.8 ± 1.4 µM (≈ 4.09 µg/mL) | 46.5 ± 0.5 µM | 54.6 ± 0.3 µM | COc1cc(/C=C/c2cc(/C=C/c3ccncc3)[nH]n2)ccc1O [4 b, 2‐Methoxy‐4‐{(E)‐2‐[5‐((E)‐2‐(pyridin‐4‐yl)vinyl)‐1H‐pyrazol‐3‐yl]vinyl}phenol] | 56.7 ± 0.5 µM | 106 ± 4.6% | 94.3 ± 6.7% | 39.3 ± 1.2 µM | 35.7 ± 0.1 µM | significantly increased ROS production | 135 ± 14.1% | 123 ± 11.4% | 86.9 ± 1.6% | 80.6 ± 6.8% | 49 ± 0.7 µM | 111 ± 16.2% | 114 ± 12.3% | 51.8 ± 0.3 µM | 0.43 Trolox equivalent per μM | 47.4 ± 0.2 µM | change of intracellular ROS in words [8]: decreased intracellular ROS; change of intracellular ROS in words [9]: significantly increased ROS; FRAP (curcumin equivalent per μM) [13]: 0.42 curcumin equivalent per μM
7.8 ± 0.1 µM (≈ 2.47 µg/mL) | 7.7 ± 0.6 µM (≈ 2.44 µg/mL) | 29.8 ± 2.3 µM | > 75 µM | O=C(/C=C(O)/C=C/c1ccncc1)/C=C/c1c[nH]c2ccccc12 [3 i, (1E,4Z,6E)‐5‐Hydroxy‐1‐(1H‐indol‐3‐yl)‐7‐(pyridin‐4‐yl)hepta‐1,4,6‐trien‐3‐one] | 48.5 ± 1.7 µM | 101 ± 5.1% | 89.7 ± 8.9% | 47.1 ± 1.6 µM | 34.9 ± 1.3 µM |  | 125 ± 12% | 147 ± 12.8% | 106 ± 10.5% | 119 ± 2.9% | 42 ± 1 µM | 73.3 ± 7.8% | 73.6 ± 5.3% | > 75 µM | 0.19 Trolox equivalent per μM | 64.2 ± 2.76 µM | FRAP (curcumin equivalent per μM) [13]: 0.18 curcumin equivalent per μM

More lines, now with the values behind:

SMILES | solubility at 90 min [1] | solubility at 24 h [1] | IC50 [6] | IC50 [14] | IC50 [2] | activity at 1 µM [3] | activity at 10 µM [3] | IC50 [4] | IC50 [5] | change of intracellular ROS in words [7] | activity at 1 µM [7] | activity at 10 µM [7] | activity at 1 µM [8] | activity at 10 µM [8] | IC50 [10] | activity at 1 µM [11] | activity at 10 µM [11] | IC50 [12] | FRAP (Trolox equivalent per μM) [13] | IC50 [15] | further results
C(=C\c1c[nH]c2ccccc12)/c1cc(/C=C/c2cccs2)[nH]n1 [4 d, 3‐{(E)‐2‐[5‐((E)‐2‐(thiophen‐2‐yl)vinyl)‐1H‐pyrazol‐3‐yl]vinyl}‐1H‐indole] | 13.7 ± 0.5 µM (≈ 4.35 µg/mL) | 11.7 ± 2.3 µM (≈ 3.71 µg/mL) | 21.1 ± 0.3 µM | 49.5 ± 2.1 µM | 34.9 ± 0.8 µM | 458 ± 97.5% | 382 ± 62.6% | 19.6 ± 4 µM | 6 ± 0.9 µM | significantly increased ROS production |  | 985 ± 78.2% | 483.9 ± 1.4% | 402 ± 23.4% | 4.2 ± 0.4 µM | 463 ± 42.7% | 384 ± 47.5% | 9.5 ± 0.4 µM | 0.33 Trolox equivalent per μM | 9.7 ± 0.5 µM | change of intracellular ROS in words [3]: significantly increased ROS production; change of intracellular ROS in words [8]: significantly increased ROS production; change of intracellular ROS in words [9]: significantly increased ROS; change of intracellular ROS in words [11]: higher ROS signal; FRAP (curcumin equivalent per μM) [13]: 0.32 curcumin equivalent per μM
COc1cc(/C=C/C(=O)/C=C(O)/C=C/c2ccc[nH]2)ccc1O [3 f, (1E,4Z,6E)‐5‐Hydroxy‐1‐(4‐hydroxy‐3‐methoxyphenyl)‐7‐(1H‐pyrrol‐2‐yl)hepta‐1,4,6‐trien‐3‐one] | 20.9 ± 1.7 µM (≈ 6.51 µg/mL) | 18.3 ± 0.4 µM (≈ 5.7 µg/mL) | 15.9 ± 2 µM | 7.1 ± 0.2 µM | 31.7 ± 0.6 µM | 125 ± 3.5% | 147 ± 12% | 17.1 ± 0.4 µM | 45.6 ± 0.9 µM | significantly increased ROS production | 98.9 ± 2.9% | 216 ± 13.7% | 125 ± 9.7% | 132 ± 12.7% | 33.9 ± 0.4 µM | 117 ± 10.5% | 109 ± 2.6% | 33.8 ± 1.4 µM | 0.56 Trolox equivalent per μM | 36.1 ± 2.3 µM | change of intracellular ROS in words [9]: significantly increased ROS; change of intracellular ROS in words [11]: higher ROS signal; FRAP (curcumin equivalent per μM) [13]: 0.54 curcumin equivalent per μM; antioxidant activity in words, FRAP [13]: comparable to ascorbic acid
COc1cccc2c1C(=O)c1c(O)c3c(c(O)c1C2=O)C[C@@](O)(C(=O)CO)C[C@@H]3O[C@H]1C[C@H](N)[C@H](O)[C@H](C)O1 [Dox, doxorubicin, reference compound] |  |  | 9.2 ± 0.5 µM | 1.3 ± 0.3 µM | 1.8 ± 0.1 µM | 121 ± 9.4% | 112 ± 3.9% | 13 ± 0.5 µM | 4.1 ± 0.1 µM | significant increase in ROS generation | 100 ± 4.1% | 119 ± 4.2% | 108 ± 6.2% | 125 ± 5.1% | 4.8 ± 0.1 µM | 116 ± 1.7% | 126 ± 1.8% | 3.4 ± 0.4 µM |  | 2.7 ± 0.1 µM | change of intracellular ROS in words [3]: significant increase in ROS generation; change of intracellular ROS in words [8]: significant increase in ROS generation; change of intracellular ROS in words [9]: significant increase in ROS generation; change of intracellular ROS in words [11]: significant increase in ROS generation
O=C(/C=C(O)/C=C/c1cccnc1)/C=C/c1c[nH]c2ccccc12 [3 h, (1E,4Z,6E)‐5‐Hydroxy‐1‐(1H‐indol‐3‐yl)‐7‐(pyridin‐3‐yl)hepta‐1,4,6‐trien‐3‐one] | 5.3 ± 0.1 µM (≈ 1.68 µg/mL) | 5.4 ± 0.1 µM (≈ 1.71 µg/mL) | 10.3 ± 0.1 µM | 10.2 ± 0.4 µM | 5 ± 0.3 µM | 111 ± 3.2% | 128 ± 8.2% | 6.7 ± 0.4 µM | 6.2 ± 0.3 µM | significantly increased ROS production | 115 ± 4.5% | 112 ± 4.9% | 97.9 ± 9.8% | 107 ± 5.3% | 6.4 ± 0.8 µM | 82.3 ± 1.5% | 95.6 ± 4.2% | 2.9 ± 0.1 µM | 0.13 Trolox equivalent per μM | 34.6 ± 0.8 µM | FRAP (curcumin equivalent per μM) [13]: 0.12 curcumin equivalent per μM
